Screening results: PubChem, several laboratories
Most compounds without a hit are left out; they make up all but 2.9% or so of the library.
MEKK2 WT-MEK5: modulators of MEK5 binding to wildtype MEKK2, primary screen, biochemical, multiplex bead flow cytometry, Alexa488-MEK5; binding response (% of control), % at 10 µM; 1.1% of 290,000 active; Alexa488-MEK5 binding to MEKK2 WT; actives lie on both sides; Mitogen-activated protein kinase kinase kinase 2 (Homo sapiens), Q9Y2U5; in the data active means binding response below about 67% or above about 130%
Apaf1 inhib: inhibitors of human Apaf-1 apoptosome, primary screen, biochemical, DEVD-Rh110 fluorescence, uHTS. 0.71% of 330,000 active. inhibition, % at 20 µM. reconstituted apoptosome caspase-3 activity. AID 489030, 2010; active means inhibition of at least 40% at 20 µM;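 further: plate controls were DMSO wells for no effect and DEVD-CHO caspase inhibitor wells for full effect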
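System: reconstituted apoptosome with Apaf-1, cytochrome c, caspase-9, procaspase-3, dATP; Signal: Rh110 fluorescence intensity; Schedule: 30 min compound preincubation, 50 min activation, room temperature; Reagent: cytochrome c trigger plus (Z-DEVD)2-Rh110 caspase-3 substrate.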
MEKK3 PB1 HTS: modulators of MEKK3-MEK5 PB1 binding, primary screen, biochemical, wildtype MEKK3, multiplex bead flow cytometry, Alexa488-MEK5; Mitogen-activated protein kinase kinase kinase 3 (Homo sapiens), Q99759; AID 1529, 2009; 1.4% of 290,000 active; binding response (% of control), % at 10 µM; bead-based flow cytometry, Alexa488-MEK5 binding to MEKK3; actives lie on both sides; 0 = blocked by unlabeled MEK5, 100 = vehicle;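 active means binding response more than 3 SD above or below the average of its plate-row segment, actives on both sides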;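 further: Alexa488 bead fluorescence after subtracting the streptavidin-only scavenger bead signal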
MEKK2 mut-MEK5: MEK5 binding signal on mutant MEKK2 PB1, primary screen, biochemical, multiplex bead flow cytometry, Alexa488-MEK5 | Alexa488-MEK5 binding to MEKK2 mutant | percent response, % at 10 µM | 0.35% of 290,000 active | AID 1530, 2009; in the data active means percent response above about 24%, passing the limit was not always enough
UBC13 inh: UBC13 polyubiquitin chain formation inhibitors, primary screen, biochemical, TR-FRET, uHTS. inhibition, % at 20 µM. AID 485273, 2010. Ubiquitin-conjugating enzyme E2 N (Homo sapiens), P61088. 0.47% of 330,000 active; in the data active means inhibition above about 45%, passing the limit was not always enough
Target sequence (P61088 whole entry, looked up): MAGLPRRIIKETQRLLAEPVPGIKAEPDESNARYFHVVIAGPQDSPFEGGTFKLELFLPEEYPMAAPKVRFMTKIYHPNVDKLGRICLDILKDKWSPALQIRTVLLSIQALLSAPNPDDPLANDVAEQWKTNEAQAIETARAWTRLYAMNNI
MEKK2wt confirm: modulators of MEK5 binding to wildtype MEKK2, confirmation, biochemical, single concentration, multiplex bead flow cytometry; Alexa488-MEK5 binding to MEKK2 WT; actives lie on both sides; 2.4% of 5,900 active; AID 1892, 2009; shares compounds with MEKK3 PB1 HTS; binding response (% of control), % at 10 µM; in the data active means binding response below about 16% or above about 210%; inactive means in between
MEKK2mut confirm: mutant MEKK2 PB1-MEK5 binding signal retest – biochemical, single concentration, multiplex bead flow cytometry, confirmation | percent response, % at 10 µM | Alexa488-MEK5 binding to MEKK2 mutant | 2% of 5,900 active | shares compounds with MEKK3 PB1 HTS; in the data active means percent response mostly above about 71%, no sharp cut-off; inactive means mostly below about 38%;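 further: higher means compound restores mutant binding toward wildtype level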
MEKK3 confirm: MEKK3 wild-type PB1 binding to MEK5, inhibitors, confirmation, biochemical, bead multiplex flow cytometry, single concentration, wildtype; shares compounds with MEKK3 PB1 HTS; Alexa488-MEK5 binding to MEKK3; stronger effect = lower value; binding response (% of control), % at 10 µM; 1.8% of 5,900 active;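 active means binding response below 72% of control, or above a set upper limit, though filed actives all read lower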;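 further: 100% = DMSO only wells and 0% = binding blocked by excess unlabeled MEK5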
* = called active by the depositor; x = no result given; [ ] = another dose, or the depositor's remark.

SMILES	MEKK2 WT-MEK5	Apaf1 inhib	MEKK3 PB1 HTS	MEKK2 mut-MEK5	UBC13 inh	MEKK2wt confirm	MEKK2mut confirm	MEKK3 confirm
CC(C)(C)NC(=O)NC(=O)COC(=O)Cc1coc2ccc3ccccc3c12	112	22	143*	1	27	95	-3	97
COc1ccc2c(c1)C(=NN)c1cc(OC)ccc1-2	111	7	102	5	-10	x	x	x
CSCCC(NC(=O)c1ccco1)C(=O)N1CC=C(c2ccccc2)CC1 (stereo not given)	107	2	103	3	-5	x	x	x
Cc1cccc2c1-c1sc(C(=O)Nc3ccccc3N3CCN(C)CC3)cc1CO2	162*	8	103	4	34	198	46	111
CCCCNC(=O)C1CCCN1C(=O)NC1CCCCC1 (stereo not given)	3.0*[inhibitor]	0	2.0*[inhibitor]	0	7	96	-6	98
COCCN(C(=O)CSc1cc(C)c2ccccc2n1)c1c(N)n(CC(C)C)c(=O)[nH]c1=O	x	-1	x	x	4	x	x	x
Cc1ccc(-n2ncc3c(NNC(=O)Cc4ccccc4)ncnc32)cc1	108	14	143*	1	9	104	9	106
O=S(=O)(/C=C/c1ccccc1)N1CCN(c2ccc(F)cc2)CC1	82	22	74*[inhibitor]	-10	2	105	5	105
O=c1[nH]c(SCC2CCCCO2)nc2ccccc12 (stereo not given)	93	-10	73*[inhibitor]	-4	5	103	10	105
NS(=O)(=O)c1ccc(CCNC(=O)c2cccc([N+](=O)[O-])c2)cc1	91	-5	90	-4	2	x	x	x
COc1ccccc1NS(=O)(=O)c1ccc(C(N)=O)cc1	35*[inhibitor]	2	28*[inhibitor]	-76	-3	99	-2	99
NS(=O)(=O)c1ccc(CCNC(=O)c2cc([N+](=O)[O-])ccc2N2CCCCC2)cc1	103	1	106	12	-16	x	x	x
O=[N+]([O-])c1cccc(P(=O)(O)c2cccc([N+](=O)[O-])c2)c1	100	-4	94	-20	9	x	x	x
O=c1[nH]c(-c2ccccc2)ncc1Oc1ccccc1	x	-10	x	x	-6	x	x	x
O=C1C2C(C(=O)N1CCN1CCN(Cc3ccc([N+](=O)[O-])cc3)CC1)[C@H]1C=C[C@@H]2C1 (stereo not given in full)	98	-26	97	3	1	x	x	x
CN(C)C(=O)c1ccc(Oc2ccc(C(=O)N(C)C)cc2)cc1	75	-14	66*[inhibitor]	-14	9	100	-1	100
O=C(Nc1ccc(S(=O)(=O)Nc2ncccn2)cc1)C1CC(=O)N(c2ccc(Cl)cc2)C1 (stereo not given)	102	1	100	1	0	x	x	x
Nc1ccc(-c2nc3ccc(N)cc3[nH]2)cc1	73	8	69	-17	-7	x	x	x
O=C(NCc1cccc(Cl)c1)c1ccc2ccccc2n1	102	13	102	1	4	x	x	x
Cc1c(NS(=O)(=O)c2cc(C(=O)N(C)Cc3ccccc3)ccc2Cl)c(=O)n(-c2ccccc2)n1C	x	-2	x	x	-3	x	x	x
CC(=O)NS(=O)(=O)c1ccc(N=c2ssc3c2-c2cc(C)ccc2NC3(C)C)cc1	97	-9	129*	0	-7	90	-7	96
Cn1cccc1/C=C1\SC(=S)N(NC(=O)c2ccccc2O)C1=O	99	5	101	3	-79	x	x	x
